Data taken from ChEMBL document CHEMBL4229342, “Synthesis of novel proxyphylline derivatives with dual Anti-Candida albicans and anticancer activity” (Eur J Med Chem, 2018).
≈ marks a conversion by molar mass, not a printed value.

Experiments:
Candida albicans [1] = test: Growth inhibition of Candida albicans ATCC 90028 at 2 ug/ml incubated for 18 hrs at 35 degC by broth microdilution method relative to control; format: functional; conditions: ATCC 90028, 18 h, read-out: GI
Candida albicans [2] = test: Growth inhibition of Candida albicans ATCC 90028 at 0.125 ug/ml incubated for 4 hrs at 35 degC by broth microdilution method relative to control; format: functional; conditions: ATCC 90028, 4 h, read-out: GI
Candida albicans [3] = test: Growth inhibition of Candida albicans ATCC 90028 at 0.0625 ug/ml incubated for 18 hrs at 35 degC by broth microdilution method relative to control; format: functional; conditions: ATCC 90028, 18 h, read-out: GI
Candida albicans [4] = test: Fungicidal activity against Candida albicans ATCC 90028 assessed as drug level causing 3 fold reduction in bacterial count after 48 hrs at 35 degC; format: functional; conditions: ATCC 90028, 48 h
Candida albicans [5] = test: Growth inhibition of Candida albicans ATCC 90028 at 0.25 ug/ml incubated for 4 hrs at 35 degC by broth microdilution method relative to control; format: functional; conditions: ATCC 90028, 4 h, read-out: GI
MCF7 [6] = test: Antiproliferative activity against human MCF7 cells assessed as cell viability at 50 uM after 72 hrs by MTT assay; format: functional; conditions: MCF7, 72 h, read-out: Activity
Procedure, shortened: (§1)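 MTT viability assay in CCRF-CEM and MCF-7 cells after 72 h exposure at 25, 50, 100 and 200 µM. Results are relative to control cells without inhibitor in 0.5% DMSO. Done in triplicate; values are means ± SD of three independent experiments.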

CCRF-CEM [7] = test: Antiproliferative activity against human CCRF-CEM cells assessed as cell viability at 50 uM after 72 hrs by MTT assay; format: functional; conditions: read-out: Activity; procedure, shortened: as §1
Candida albicans [8] = test: Growth inhibition of Candida albicans ATCC 90028 at 1 ug/ml incubated for 18 hrs at 35 degC by broth microdilution method relative to control; format: functional; conditions: ATCC 90028, 18 h, read-out: GI
Candida albicans [9] = test: Growth inhibition of Candida albicans ATCC 90028 at 16 ug/ml incubated for 48 hrs at 35 degC by broth microdilution method relative to control; format: functional; conditions: ATCC 90028, 48 h, read-out: GI
MCF7 [10] = test: Antiproliferative activity against human MCF7 cells assessed as cell viability at 100 uM after 72 hrs by MTT assay; format: functional; conditions: MCF7, 72 h, read-out: Activity; procedure, shortened: as §1
Candida albicans [11] = test: Growth inhibition of Candida albicans ATCC 90028 at 0.25 ug/ml incubated for 18 hrs at 35 degC by broth microdilution method relative to control; format: functional; conditions: ATCC 90028, 18 h, read-out: GI
Candida albicans [12] = test: Growth inhibition of Candida albicans ATCC 90028 at 0.5 ug/ml incubated for 18 hrs at 35 degC by broth microdilution method relative to control; format: functional; conditions: ATCC 90028, 18 h, read-out: GI
CCRF-CEM [13] = test: Antiproliferative activity against human CCRF-CEM cells assessed as cell viability at 200 uM after 72 hrs by MTT assay; format: functional; conditions: read-out: Activity; procedure, shortened: as §1
Candida albicans [14] = test: Growth inhibition of Candida albicans ATCC 90028 at 8 ug/ml incubated for 4 hrs at 35 degC by broth microdilution method relative to control; format: functional; conditions: ATCC 90028, 4 h, read-out: GI
CCRF-CEM [15] = test: Antiproliferative activity against human CCRF-CEM cells after 72 hrs by MTT assay; format: functional, cell-based
Procedure, shortened: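 EC50 was derived from a repeat 72 h MTT assay in CCRF-CEM or MCF-7 cells. It is the concentration killing 50% of tumour cells compared with control cells incubated without inhibitor in 0.5% DMSO.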

Candida albicans [16] = test: Growth inhibition of Candida albicans ATCC 90028 at 1 ug/ml incubated for 4 hrs at 35 degC by broth microdilution method relative to control; format: functional; conditions: ATCC 90028, 4 h, read-out: GI
MCF7 [17] = test: Antiproliferative activity against human MCF7 cells assessed as cell viability at 25 uM after 72 hrs by MTT assay; format: functional; conditions: MCF7, 72 h, read-out: Activity; procedure, shortened: as §1
MCF7 [18] = test: Antiproliferative activity against human MCF7 cells assessed as cell viability at 200 uM after 72 hrs by MTT assay; format: functional; conditions: MCF7, 72 h, read-out: Activity; procedure, shortened: as §1
Vero [19] = test: Cytotoxicity in African green monkey Vero cells up to 64 ug/ml incubated for 3 to 18 hrs by XTT assay; format: cell-based; conditions: chlorocebus sabaeus
Candida albicans [20] = test: Growth inhibition of Candida albicans ATCC 90028 at 8 ug/ml incubated for 48 hrs at 35 degC by broth microdilution method relative to control; format: functional; conditions: ATCC 90028, 48 h, read-out: GI
CCRF-CEM [21] = test: Antiproliferative activity against human CCRF-CEM cells assessed as cell viability at 100 uM after 72 hrs by MTT assay; format: functional; conditions: read-out: Activity; procedure, shortened: as §1
Candida albicans [22] = test: Growth inhibition of Candida albicans ATCC 90028 at 2 ug/ml incubated for 4 hrs at 35 degC by broth microdilution method relative to control; format: functional; conditions: ATCC 90028, 4 h, read-out: GI
CCRF-CEM [23] = test: Antiproliferative activity against human CCRF-CEM cells assessed as cell viability at 25 uM after 72 hrs by MTT assay; format: functional; conditions: read-out: Activity; procedure, shortened: as §1
Vero [24] = test: Cytotoxicity in African green monkey Vero cells incubated for 18 hrs by XTT assay; format: cell-based; conditions: Chlorocebus sabaeus
Candida albicans [25] = test: Growth inhibition of Candida albicans ATCC 90028 at 4 ug/ml incubated for 18 hrs at 35 degC by broth microdilution method relative to control; format: functional; conditions: ATCC 90028, 18 h, read-out: GI
Candida albicans [26] = test: Fungicidal activity against Candida albicans ATCC 90028 assessed as log reduction in cell viability at 16 ug/ml after 48 hrs at 35 degC; format: functional
Procedure, shortened: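 MFC assay on C. albicans ATCC 90028 following M27-A3, at the molar equivalent of 16 µg/mL. CFU of treated cells were compared with CFU of the untreated inoculum. Activity is given as lg R = lg CFU/mL control − lg CFU/mL treated, and lg R ≥3 was defined as fungicidal. Values are means of two independent experiments.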

Candida albicans [27] = test: Growth inhibition of Candida albicans ATCC 90028 at 8 ug/ml incubated for 18 hrs at 35 degC by broth microdilution method relative to control; format: functional; conditions: ATCC 90028, 18 h, read-out: GI
Candida albicans [28] = test: Growth inhibition of Candida albicans ATCC 90028 at 0.0625 ug/ml incubated for 4 hrs at 35 degC by broth microdilution method relative to control; format: functional; conditions: ATCC 90028, 4 h, read-out: GI
Candida albicans [29] = test: Growth inhibition of Candida albicans ATCC 90028 at 16 ug/ml incubated for 18 hrs at 35 degC by broth microdilution method relative to control; format: functional; conditions: ATCC 90028, 18 h, read-out: GI
Candida albicans [30] = test: Growth inhibition of Candida albicans ATCC 90028 at 0.5 ug/ml incubated for 4 hrs at 35 degC by broth microdilution method relative to control; format: functional; conditions: ATCC 90028, 4 h, read-out: GI
Candida albicans [31] = test: Growth inhibition of Candida albicans ATCC 90028 at 0.125 ug/ml incubated for 18 hrs at 35 degC by broth microdilution method relative to control; format: functional; conditions: ATCC 90028, 18 h, read-out: GI
Candida albicans [32] = test: Growth inhibition of Candida albicans ATCC 90028 at 0.0313 ug/ml incubated for 18 hrs at 35 degC by broth microdilution method relative to control; format: functional; conditions: ATCC 90028, 18 h, read-out: GI
Candida albicans [33] = test: Growth inhibition of Candida albicans ATCC 90028 at 0.0313 ug/ml incubated for 4 hrs at 35 degC by broth microdilution method relative to control; format: functional; conditions: ATCC 90028, 4 h, read-out: GI

SMILES | inhibition of growth at 2 µg/mL (Candida albicans [1]) [%] | inhibition of growth at 0.125 µg/mL (Candida albicans [2]) [%] | inhibition of growth at 0.0625 µg/mL (Candida albicans [3]) [%] | MFC (Candida albicans [4]) [µM] | inhibition of growth at 0.25 µg/mL (Candida albicans [5]) [%] | viability at 50 µM (MCF7 [6]) [%] | viability at 50 µM (CCRF-CEM [7]) [%] | inhibition of growth at 1 µg/mL (Candida albicans [8]) [%] | inhibition of growth at 16 µg/mL (Candida albicans [9]) [%] | viability at 100 µM (MCF7 [10]) [%] | inhibition of growth at 0.25 µg/mL (Candida albicans [11]) [%] | inhibition of growth at 0.5 µg/mL (Candida albicans [12]) [%] | viability at 200 µM (CCRF-CEM [13]) [%] | inhibition of growth at 8 µg/mL (Candida albicans [14]) [%] | inhibition of growth at 1 µg/mL (Candida albicans [16]) [%] | viability at 25 µM (MCF7 [17]) [%] | viability at 200 µM (MCF7 [18]) [%] | Activity (Vero [19]) | inhibition of growth at 8 µg/mL (Candida albicans [20]) [%] | viability at 100 µM (CCRF-CEM [21]) [%] | further results
CC(Cn1cnc2c1c(=O)n(C)c(=O)n2C)OCc1cn(CCCn2cnc3c(Br)c(Br)c(Br)c(Br)c32)nn1 (stereo not drawn) | 100 | 99.6 | 99.7 | 36 (≈ 28.6 µg/mL) | 99.6 | 29.7 | 0 | 100 | 100 | 2 | 100 | 99.6 | 0 | 99 | 99.2 | 74.5 | 4.1 | Non-Toxic | 99.2 | 0 | EC50 (CCRF-CEM [15]): 6.3 µM; inhibition of growth at 2 µg/mL (Candida albicans [22]): 99.2%; viability at 25 µM (CCRF-CEM [23]): 0%; IC50 (Vero [24]): ≥ 280 µM; inhibition of growth at 4 µg/mL (Candida albicans [25]): 99.9%; log(activity) (Candida albicans [26]): 8; inhibition of growth at 8 µg/mL (Candida albicans [27]): 99.9%; inhibition of growth at 0.0625 µg/mL (Candida albicans [28]): 99.3%; inhibition of growth at 16 µg/mL (Candida albicans [29]): 99.9%; inhibition of growth at 0.5 µg/mL (Candida albicans [30]): 99%; inhibition of growth at 0.125 µg/mL (Candida albicans [31]): 100%
CC(Cn1cnc2c1c(=O)n(C)c(=O)n2C)OC(=O)N1c2ccccc2C=Cc2ccccc21 (stereo not drawn) | 99.8 | 99.7 | 99.9 | 35 (≈ 16 µg/mL) | 99.2 | 98.8 | 39.3 | 100 | 100 | 82.5 | 100 | 99.7 | 23.4 | 99.2 | 99.3 | 93.4 | 76.5 | Non-Toxic | 99.2 | 23.9 | inhibition of growth at 0.0313 µg/mL (Candida albicans [32]): 99.8%; inhibition of growth at 0.0313 µg/mL (Candida albicans [33]): 99.1%; inhibition of growth at 2 µg/mL (Candida albicans [22]): 99.4%; viability at 25 µM (CCRF-CEM [23]): 52.4%; IC50 (Vero [24]): ≥ 280 µM; inhibition of growth at 4 µg/mL (Candida albicans [25]): 100%; log(activity) (Candida albicans [26]): 8; inhibition of growth at 8 µg/mL (Candida albicans [27]): 99.8%; inhibition of growth at 0.0625 µg/mL (Candida albicans [28]): 99.3%; inhibition of growth at 16 µg/mL (Candida albicans [29]): 100%; inhibition of growth at 0.5 µg/mL (Candida albicans [30]): 99.2%; inhibition of growth at 0.125 µg/mL (Candida albicans [31]): 100%
